Source: publication PMC7579299 (Anti-Inflammatory & Anti-Allergy Agents in Medicinal …, 2020)

Columns and labels:
[1] = system: MCF-7 (human breast cancer); test: Anticancer MTT assay, breast cancer cells; assay type: cell-based
Procedure, shortened: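 MCF-7 cells grown in DMEM with 10% FBS, penicillin and streptomycin at 37°C in 5% CO₂. About 5000 cells/well were exposed to test compound at 50-500 µg/mL (1 mg/ml DMSO working solution, 0.45-micron filtered) for 24, 48 or 72 h. MTT was added for 2 h, then lysis buffer for 4 h, and A570 was read. Viability = mean OD/control OD × 100.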

[2] = system: Human Red Blood Cell (HRBC) membrane; test: HRBC membrane stabilization method; assay type: cell-based
Procedure, shortened: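 Human red blood cell membrane stabilization assay, run in quadruplicate with diclofenac as reference. Hemolysis in distilled water was taken as 100%. Protection was calculated as % inhibition of hemolysis = 100 × (OD control − OD sample)/OD control.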

Compound | Relative percentage activity (anticancer) [1] | IC50 ([2]; Homo sapiens, Erythrocyte, read-out: HRBC membrane protection IC50) | HRBC membrane average protection ([2]; n=4)
COc1cccc2c1C(=O)c1c(O)c3c(c(O)c1C2=O)C[C@@](O)(C(=O)CO)C[C@@H]3O[C@H]1C[C@H](N)[C@H](O)[C@H](C)O1 [Doxorubicin] | 89.47 ± 2.87% | – | –
O=C(O)Cc1ccccc1Nc1c(Cl)cccc1Cl [Diclofenac] | – | 150 nM | 82.15%
